ChEMBL document CHEMBL3608261, “Metabolically programmed iron chelators” (Bioorg Med Chem, 2015)

What was measured:
[1] = tested on: Rattus norvegicus; assay: Iron clearing efficiency in bile duct cannulated Sprague-Dawley rat assessed as clearance of iron in bile at 300 umol/kg, po measured at 3 hrs intervals for up to 48 hrs relative to control; assay type: functional
Outline: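 Non-iron-overloaded male Sprague-Dawley rats (400–450 g) with cannulated bile ducts received 300 µmol/kg po or sc. […] Bile was sampled every 3 h for up to 48 h and urine at 24 h intervals. ICE = (treated minus control iron excretion) / theoretical output (2:1 ligand:Fe) × 100 over 48 h. Mean ± SEM.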

[2] = tested on: Rattus norvegicus; assay: Drug metabolism in Sprague-Dawley rat pancreas assessed as (S)-4'-(carboxymethoxy)-DADFT level at 300 umol/kg, sc after 4 to 8 hrs by HPLC analysis; assay type: ADME, organism-based; conditions: in vivo
Outline: (§1)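 Single sc injection in male Sprague-Dawley rats (250–350 g) of the monosodium salt at 300 µmol/kg, n=3 per time point, killed by CO2 at 0.5–8 h. Plasma came from citrated cardiac blood; organs were frozen. Homogenates were made 1:3 in 0.5 N HClO4, given a methanol rinse, held 30 min at −20 °C, centrifuged, diluted in pH 3.0 phosphate/CH3CN and filtered. RP-amide HPLC, UV 310 nm; values are means, nmol/g wet weight or µM.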

[3] = tested on: Rattus norvegicus; assay: Drug metabolism in Sprague-Dawley rat pancreas assessed as (S)-4'-(5-carboxypentyloxy)-DADFT level at 300 umol/kg, sc after 4 to 8 hrs by HPLC analysis; assay type: ADME, organism-based; conditions: in vivo; outline: as §1
[4] = tested on: Rattus norvegicus; assay: Drug metabolism in Sprague-Dawley rat pancreas assessed as (S)-4'-(3-carboxypropyloxy)-DADFT level at 300 umol/kg, sc after 0.5 hrs by HPLC analysis; assay type: ADME, organism-based; conditions: in vivo; outline: as §1
[5] = tested on: Rattus norvegicus; assay: Toxicity in Sprague-Dawley rat assessed as BUN level in blood at 384 umol/kg, po qd for 10 days; assay type: organism-based; conditions: in vivo, 240 h
Outline: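 Male Sprague-Dawley rats (n=5, 375–400 g) with normal iron stores were housed in metabolic cages. Drug was given po as the monosodium salt, once daily for 10 days at 384 µmol/kg/day. Rats were fasted overnight, dosed in the morning, and fed about 3 h post-drug. They were euthanized on day 11, and blood was taken for serum chemistry including BUN. Age-matched untreated rats served as controls.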

[6] = tested on: Rattus norvegicus; assay: Drug metabolism in Sprague-Dawley rat kidney assessed as (S)-4'-(carboxymethoxy)-DADFT level at 300 umol/kg, sc after 1 hr by HPLC analysis; assay type: ADME, organism-based; conditions: in vivo; outline: as §1
[7] = tested on: Rattus norvegicus; assay: Drug metabolism in Sprague-Dawley rat heart assessed as (S)-4'-(carboxymethoxy)-DADFT level at 300 umol/kg, sc after 1 hr by HPLC analysis; assay type: ADME, organism-based; conditions: in vivo; outline: as §1
[8] = tested on: Rattus norvegicus; assay: Drug metabolism in Sprague-Dawley rat pancreas assessed as (S)-4'-(5-carboxypentyloxy)-DADFT level at 300 umol/kg, sc after 0.5 to 8 hrs by HPLC analysis; assay type: ADME, organism-based; conditions: in vivo; outline: as §1
[9] = tested on: Rattus norvegicus; assay: Drug metabolism in Sprague-Dawley rat liver assessed as parent compound and metabolite level at 300 umol/kg, sc after 8 hrs by HPLC analysis; assay type: ADME, organism-based; conditions: in vivo
Outline: (§2)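 Rats (male Sprague-Dawley, 250–350 g) were dosed sc once with the monosodium salt, 300 µmol/kg, three animals per time point up to 8 h. Plasma came from citrated cardiac blood; liver was frozen after CO2 euthanasia. Parent and metabolites were quantified by HPLC with UV at 310 nm against linear calibration curves (detection limit 0.25 µM, linear 1–1000 µM). Data are means.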

[10] = tested on: Sapajus apella; assay: Iron clearing efficiency in bile duct cannulated Cebus apella assessed as clearance of iron in bile at 75 umol/kg, po measured at 3 hrs intervals for up to 48 hrs relative to control; assay type: functional
[11] = tested on: Rattus norvegicus; assay: Drug metabolism in Sprague-Dawley rat kidney assessed as (S)-4'-(carboxymethoxy)-DADFT level at 300 umol/kg, sc after 0.5 hrs by HPLC analysis; assay type: ADME, organism-based; conditions: in vivo; outline: as §1
[12] = tested on: Rattus norvegicus; assay: Drug metabolism in Sprague-Dawley rat pancreas assessed as (S)-4'-(3-carboxypropyloxy)-DADFT level at 300 umol/kg, sc after 1 hr by HPLC analysis; assay type: ADME, organism-based; conditions: in vivo; outline: as §1
[13] = tested on: Rattus norvegicus; assay: Drug metabolism in Sprague-Dawley rat pancreas assessed as (S)-4'-(3-carboxypropyloxy)-DADFT level at 300 umol/kg, sc after 4 to 8 hrs by HPLC analysis; assay type: ADME, organism-based; conditions: in vivo; outline: as §1
[14] = tested on: Rattus norvegicus; assay: Drug metabolism in Sprague-Dawley rat plasma assessed as parent compound and metabolite level at 300 umol/kg, sc after 8 hrs by HPLC analysis; assay type: ADME, organism-based; conditions: in vivo, read-out: Drug metabolism; outline: as §2
[15] = tested on: Rattus norvegicus; assay: Drug metabolism in Sprague-Dawley rat liver assessed as parent compound and (S)-4'-(3-carboxypropyloxy)-DADFT level at 300 umol/kg, sc after 8 hrs by HPLC analysis; assay type: ADME, organism-based; conditions: in vivo; outline: as §1
[16] = tested on: Rattus norvegicus; assay: Drug metabolism in Sprague-Dawley rat kidney assessed as (S)-4'-(3-carboxypropyloxy)-DADFT level at 300 umol/kg, sc after 0.5 to 1 hrs by HPLC analysis; assay type: ADME, organism-based; conditions: in vivo; outline: as §1
[17] = tested on: Rattus norvegicus; assay: Drug metabolism in Sprague-Dawley rat kidney assessed as (S)-4'-(carboxymethoxy)-DADFT level at 300 umol/kg, sc after 8 hrs by HPLC analysis; assay type: ADME, organism-based; conditions: in vivo; outline: as §1
[18] = tested on: Rattus norvegicus; assay: Toxicity in Sprague-Dawley rat assessed as mortality at 384 umol/kg, po qd for 10 days; assay type: organism-based; conditions: in vivo, 240 h
Outline: (§3)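 Male Sprague-Dawley rats (n=5, 375–400 g) with normal iron stores, housed singly in metabolic cages and weighed daily. Drug given po by gavage as monosodium salt once daily for 10 days, dosed in the morning after overnight fast; fed ~3 h post-drug. Euthanized day 11; CBC, serum chemistries and 25 tissues/rat for outside histopathology; age-matched untreated controls.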

[19] = tested on: Rattus norvegicus; assay: Drug metabolism in Sprague-Dawley rat heart assessed as (S)-4'-(carboxymethoxy)-DADFT level at 300 umol/kg, sc after 0.5 hrs by HPLC analysis; assay type: ADME, organism-based; conditions: in vivo; outline: as §1
[20] = tested on: Rattus norvegicus; assay: Drug metabolism in Sprague-Dawley rat pancreas assessed as parent compound level at 300 umol/kg, sc after 0.5 hrs by HPLC analysis; assay type: ADME, organism-based; conditions: in vivo; outline: as §1
[21] = tested on: Rattus norvegicus; assay: Drug metabolism in Sprague-Dawley rat plasma assessed as (S)-4'-(carboxymethoxy)-DADFT level at 300 umol/kg, sc after 8 hrs by HPLC analysis; assay type: ADME, organism-based; conditions: in vivo; outline: as §1
[22] = tested on: Rattus norvegicus; assay: Drug metabolism in Sprague-Dawley rat kidney assessed as (S)-4'-(5-carboxypentyloxy)-DADFT level at 300 umol/kg, sc after 0.5 to 1 hrs by HPLC analysis; assay type: ADME, organism-based; conditions: in vivo; outline: as §1
[23] = tested on: Rattus norvegicus; assay: Drug metabolism in Sprague-Dawley rat kidney assessed as (S)-4'-(3-carboxypropyloxy)-DADFT level at 300 umol/kg, sc after 8 hrs by HPLC analysis; assay type: ADME, organism-based; conditions: in vivo; outline: as §1
[24] = tested on: Rattus norvegicus; assay: Drug metabolism in Sprague-Dawley rat heart assessed as (S)-4'-(3-carboxypropyloxy)-DADFT level at 300 umol/kg, sc after 0.5 to 1 hrs by HPLC analysis; assay type: ADME, organism-based; conditions: in vivo; outline: as §1
[25] = tested on: Rattus norvegicus; assay: Drug metabolism in Sprague-Dawley rat heart assessed as (S)-4'-(5-carboxypentyloxy)-DADFT level at 300 umol/kg, sc up to 8 hrs by HPLC analysis; assay type: ADME, organism-based; conditions: in vivo; outline: as §1
[26] = tested on: Rattus norvegicus; assay: Drug metabolism in Sprague-Dawley rat liver assessed as (S)-4'-(5-carboxypentyloxy)-DADFT level at 300 umol/kg, sc after 0.5 to 1 hrs by HPLC analysis; assay type: ADME, organism-based; conditions: in vivo; outline: as §1
[27] = tested on: Rattus norvegicus; assay: Drug metabolism in Sprague-Dawley rat heart assessed as (S)-4'-(carboxymethoxy)-DADFT level at 300 umol/kg, sc after 2 to 8 hrs by HPLC analysis; assay type: ADME, organism-based; conditions: in vivo; outline: as §1
[28] = tested on: Rattus norvegicus; assay: Toxicity in Sprague-Dawley rat assessed as histopathology at 384 umol/kg, po qd for 10 days; assay type: organism-based; conditions: in vivo, 240 h; outline: as §3
[29] = tested on: Rattus norvegicus; assay: Drug metabolism in Sprague-Dawley rat kidney assessed as (S)-4'-(carboxymethoxy)-DADFT level at 300 umol/kg, sc after 2 hrs by HPLC analysis; assay type: ADME, organism-based; conditions: in vivo; outline: as §1
[30] = tested on: Rattus norvegicus; assay: Drug metabolism in Sprague-Dawley rat heart assessed as parent compound level at 300 umol/kg, sc after 0.5 hrs by HPLC analysis; assay type: ADME, organism-based; conditions: in vivo; outline: as §1
[31] = tested on: Rattus norvegicus; assay: Iron clearing efficiency in bile duct cannulated Sprague-Dawley rat assessed as clearance of iron in urine at 300 umol/kg, po measured at 3 hrs intervals for up to 48 hrs relative to control; assay type: functional
[32] = Performance ratio, ratio of iron clearing efficiency in […] at 75 umol/kg, po to iron clearing efficiency in bile duct cannulated Sprague-Dawley rat at 300 umol/kg, po; assay type: functional
Outline: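 Performance ratio = mean ICE in iron-overloaded Cebus apella (75 µmol/kg) divided by mean ICE in bile duct-cannulated rats (300 µmol/kg), by the same route.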

[33] = tested on: Rattus norvegicus; assay: Drug metabolism in Sprague-Dawley rat plasma assessed as parent compound and metabolite level at 300 umol/kg, sc after 4 hrs by HPLC analysis; assay type: ADME, organism-based; conditions: in vivo; outline: as §2

C[C@]1(C(=O)O)CSC(c2ccc(OCCCCCCO)cc2O)=N1
Activity [1]: 96%
Drug metabolism [2]: metabolite_notdetected
Drug metabolism [3]: metabolite_notdetected
Drug metabolism [4]: 19 nmol/g
Activity [5]: 20 mg/dL
Drug metabolism [6]: 201 nmol/g
Drug metabolism [7]: 23 nmol/g
Drug metabolism [8]: metabolite_notdetected
Drug metabolism [9]: metabolite_detected
Activity [10]: 90%
Drug metabolism [11]: 156 nmol/g
Drug metabolism [12]: 23 nmol/g
Drug metabolism [13]: metabolite_notdetected
concentration [14]: 23 µM
Drug metabolism [15]: metabolite_notdetected
Drug metabolism [16]: 300 nmol/g
Drug metabolism [17]: 5 nmol/g
Activity [18]: Non-toxic
Drug metabolism [19]: 17 nmol/g
Drug metabolism [20]: < 5 nmol/g
Drug metabolism [21]: metabolite_detected
Drug metabolism [22]: metabolite_detected
Drug metabolism [23]: metabolite_notdetected
Drug metabolism [24]: 46 nmol/g
Drug metabolism [25]: metabolite_notdetected
Drug metabolism [26]: metabolite_detected
Drug metabolism [27]: metabolite_notdetected
Activity [28]: Non-toxic
Drug metabolism [29]: 161 nmol/g
Drug metabolism [30]: 26 nmol/g
Activity [31]: 4%
Ratio [32]: 2.2
Drug metabolism [33]: Not Active
